In ChEMBL document CHEMBL3244153, “Synthesis of arabinofuranosyl derivatives of 3-deazaguanine” (J Med Chem, 1979) one finds inhibition in vivo and Activity data, which are given here for 5 compounds.

Series [1] relates to Sarcoma-180. Put plainly: Antitumor activity against mouse Sarcoma 180 cells allografted in mouse assessed as reduction in tumor growth at 100 mg/kg, ip qd for 8 days measured one day after last treatment relative to control. In kind it is functional. The following applies: Sarcoma-180, ip, route intraperitoneal, read-out: TGI. In a few lines: (§1)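 Female CD mice (18-20 g) implanted subcutaneously with 3×10^7 Sarcoma 180 tumor cells in the right ventrolateral area. Doses tested were 100, 50, 25 and 12.5 mg/kg.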

Series [2] concerns Mus musculus. The series is described as follows: Toxicity in mouse allografted with mouse Sarcoma 180 cells assessed as mortality at 100 mg/kg, ip qd for 8 days measured one day after last treatment relative to control. The series is classed as organism-based. Set-up: dose 100 mg/kg, route intraperitoneal. The following applies: in vivo, 192 h. The method in brief:
as §1

In series [3] the test system is Sarcoma-180. The series is described as follows: Antitumor activity against mouse Sarcoma 180 cells allografted in mouse assessed as reduction in tumor growth at 50 mg/kg, ip qd for 8 days measured one day after last treatment relative to control. In kind it is functional. Conditions: Sarcoma-180, ip, route intraperitoneal, read-out: TGI. In a few lines:
as §1

The subject of series [4] is Sarcoma-180. The series is described as follows: Antitumor activity against mouse Sarcoma 180 cells allografted in mouse assessed as reduction in tumor growth at 25 mg/kg, ip qd for 8 days measured one day after last treatment relative to control. The series is classed as functional. Conditions: Sarcoma-180, ip, route intraperitoneal, read-out: TGI. In a few lines: as §1

The test system of series [5] is Sarcoma-180. Put plainly: Antitumor activity against mouse Sarcoma 180 cells allografted in mouse assessed as reduction in tumor growth at 12.5 mg/kg, ip qd for 8 days measured one day after last treatment relative to control. Conditions: Sarcoma-180, ip, route intraperitoneal, read-out: TGI. In kind it is functional. The method in brief:
as §1

Series [6] concerns Mus musculus. Put plainly: Toxicity in mouse allografted with mouse Sarcoma 180 cells assessed as mortality at 50 mg/kg, ip qd for 8 days measured one day after last treatment relative to control. The series is classed as organism-based. Conditions: in vivo, 192 h. Set-up: dose 50 mg/kg, route intraperitoneal. The method in brief:
as §1

The subject of series [7] is Mus musculus. Put plainly: Toxicity in mouse allografted with mouse Sarcoma 180 cells assessed as mortality at 25 mg/kg, ip qd for 8 days measured one day after last treatment relative to control. Set-up: dose 25 mg/kg, route intraperitoneal. Conditions: in vivo, 192 h. The series is classed as organism-based. The method in brief:
as §1

Series [8] concerns Mus musculus. Put plainly: Toxicity in mouse allografted with mouse Sarcoma 180 cells assessed as mortality at 12.5 mg/kg, ip qd for 8 days measured one day after last treatment relative to control. In kind it is organism-based. Further details: dose 12.5 mg/kg, route intraperitoneal. Conditions: in vivo, 192 h. The method in brief: as §1

The structures appear in SMILES notation.

`Nc1cc2c(ncn2[C@@H]2O[C@H](CO)[C@@H](O)[C@@H]2O)c(=O)[nH]1`: the inhibition in vivo at 100 mg/kg in series [1] stood at 16%. In addition, the Activity entry in series [2] is given as “Non-toxic”.

Turning to `Nc1cc2nc[nH]c2c(=O)[nH]1` [DEZAGUANINE], the inhibition in vivo at 100 mg/kg in series [1] is 89.6%. For the same compound, in series [3], the inhibition in vivo at 50 mg/kg is 74.2%. Further, the inhibition in vivo at 25 mg/kg in series [4] is 78.2%. For the same compound, the inhibition in vivo at 12.5 mg/kg in series [5] was determined as 46.2%. Also, the Activity result in series [2] was “Toxic”; in series [6], “Non-toxic”; in series [7], “Non-toxic”; in series [8] it was “Non-toxic”.

As to `Nc1cc2c(ncn2[C@H]2O[C@H](CO)[C@@H](O)[C@@H]2O)c(=O)[nH]1`, the inhibition in vivo at 100 mg/kg in series [1] is 24.2%. For the same compound, the Activity result in series [2] was “Non-toxic”.

Regarding `Nc1cc2ncn([C@H]3O[C@H](CO)[C@@H](O)[C@@H]3O)c2c(=O)[nH]1`, the inhibition in vivo at 100 mg/kg in series [1] was found to be 0%. Besides, the Activity entry in series [2] is “Non-toxic”.

For the compound `Nc1cc2ncn([C@@H]3O[C@H](CO)[C@@H](O)[C@@H]3O)c2c(=O)[nH]1`, the inhibition in vivo at 100 mg/kg in series [1] amounted to 5.6%. The Activity result in series [2] was “Non-toxic”.
